# Screening data deposited in PubChem BioAssay by several laboratories.
# NF-kB neuron act: activators of NF-kB expression in neurons, primary screen, cell-based, HTS; human neuronal cells, NF-kB reporter expression; active compounds read high; fold change at 12.5 µM; 190,000 tested, 1.6% active; in the data active = fold change above about 3.3
# FLuc stim CS: FLuc activators, initial screening, artefact control for FLuc-dependent activation tests, biochemical, ATPlite luminescence; Luciferin 4-monooxygenase (Photinus pyralis), P08659; ATPlite luciferase biochemical, 10 min; 0 = ATP-free wells, 1 = DMSO control; activation factor at 10 µM; 200,000 tested, under 10 active; AID 1027, 2008;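 active = luciferase activation factor, scaled between plate controls, of at least 2 with compound at 10 µM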
# Target sequence (P08659 whole entry, looked up): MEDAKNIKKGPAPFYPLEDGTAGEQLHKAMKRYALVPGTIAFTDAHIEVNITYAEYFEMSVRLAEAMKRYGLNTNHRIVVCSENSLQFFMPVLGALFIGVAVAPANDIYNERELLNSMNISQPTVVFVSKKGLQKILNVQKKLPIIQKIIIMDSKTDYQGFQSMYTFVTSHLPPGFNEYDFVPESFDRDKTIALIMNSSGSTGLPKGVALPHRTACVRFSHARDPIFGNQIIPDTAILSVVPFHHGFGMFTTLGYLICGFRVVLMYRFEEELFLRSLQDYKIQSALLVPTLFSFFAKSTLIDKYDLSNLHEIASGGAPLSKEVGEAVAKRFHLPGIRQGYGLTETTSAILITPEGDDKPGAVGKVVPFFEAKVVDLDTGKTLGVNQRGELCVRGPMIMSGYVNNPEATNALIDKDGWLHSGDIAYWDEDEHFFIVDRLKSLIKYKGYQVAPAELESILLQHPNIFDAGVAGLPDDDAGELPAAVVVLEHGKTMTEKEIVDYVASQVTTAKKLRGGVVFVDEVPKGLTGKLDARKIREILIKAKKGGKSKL
#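 Material: Luciferase/luciferin reagent mix; Doses: test compounds dosed from 2 mM stocks in 100% DMSO; Schedule: 10 min incubation after luciferase reagent addition, room temperature; Measured by: luminescence from luciferase reaction; Read-out: luminescence gain marking luciferase activators.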
# APP 5'UTR act: activators of APP 5'UTR luciferase reporter, primary screen, SH-SY5Y cells. SH-SY5Y APP 5'UTR luciferase reporter, luminescence; zero percent = DMSO vehicle wells. activation, % at 2 µM. 190,000 tested, 1% active;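 active = activation above a set limit, based on mean plus 3 SD of controls, cut at about 140% in these data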
# STAT1 activator: STAT1 signaling activators, primary screen, cell-based, HTS, luciferase reporter; NIH 3T3 STAT1-luciferase reporter, IFN-gamma, luminescence; 100% = IFN-gamma alone, no compound; activation (% of control), % at 5.5 µM; 200,000 tested, 2.6% active; AID 932, 2007;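 active = activation above the screen-wide mean activation plus 3 SD, cut at about 130% in these data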;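 note: raw ratio to IFN-gamma control signal so 100% means no change and 0% no light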
# FLuc inhib CS: firefly luciferase enzyme inhibitors, primary screen, artefact control for luciferase-based inhibitor screens, biochemical, luminescence, ATPLite | Luciferin 4-monooxygenase (Photinus pyralis), P08659 | 10 min | inhibition, % at 10 µM | 200,000 tested, 1.5% active | AID 1006, 2008;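 active = inhibition above about 50% when tested at 10 µM, limit read from the data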
# Starred values were filed as active, the others as inactive; · = no result given. An excerpt weighted towards active compounds, which were near 4.3% of everything screened.
SMILES,NF-kB neuron act,FLuc stim CS,APP 5'UTR act,STAT1 activator,FLuc inhib CS
O=C1C=C(Nc2ccccc2)c2ccccc2C1=O,0.45,1,-1.7,99.8,-1.3
Brc1c(CSc2nc3ccccc3o2)nc2ncccn12,2.48,0.9,37.1,133.7*,9.9
COC(=O)C1=C(C)N(Cc2cccnc2)C(=O)/C1=C\c1sccc1C,1.26,1.1,-16.3,91.8,-6.0
CC(=Nc1ccccc1)Nc1ccccc1,1.25,1,1.1,100.3,-1.9
CCOC(=O)c1sc2nc3c(cc2c1N)COC(C)(C)C3,5.9*,0.8,117.2,136.0*,24.9
Cc1ccc(/C=N/OC(=O)c2nn(C)cc2Cl)cc1,1.38,0.2,-1.5,105.7,76.0*
COc1ccc(/C=C2\SC(=O)N(CCNC(=O)C3CCN(S(=O)(=O)c4cccs4)CC3)C2=O)cc1,1.34,0.9,91.4,138.3*,8.6
N#CC1=C(N)NC(=S)C(C(N)=O)C1c1ccc([N+](=O)[O-])cc1 (stereo not drawn),0.93,0.8,16.8,103.3,20.3
CNc1ncc(C(=O)c2ccc(Cl)c(Cl)c2)s1,4.32*,1,-0.3,124.8,-2.8
CCOC(=O)c1[nH]cnc1C(=O)Nc1ccccc1OC,1.28,1,3.7,112.3,3.2
CN(/N=C/c1cccnc1)c1cnc2ccccc2n1,3.03,0.5,170.4*,172.4*,50.9*
CCCCS/C(N)=N/N=C/c1cc(C)ccc1O,1.63,1,20.2,101.8,3.9
O=C(NCCSCc1ccccc1)c1ccc(C2SCC(=O)N2Cc2ccccc2)cc1 (stereo not drawn),0.75,1.1,-10.3,102.9,-5.5
CC(C)(C)n1ncc2c(=O)n(CC(=O)c3ccc(Cl)cc3)cnc21,2.81,1,120.9,153.8*,-1.0
CCn1cc(C(=O)N2CCCc3ccccc32)c2cc(OC)c(OC)cc2c1=O,0.74,1.1,2.9,103.1,-7.2
c1ccc2c(-c3cn4ccccc4n3)c[nH]c2c1,3.4*,0.8,149.3*,150.0*,22.0
Cc1ccc(CN2CN(S(=O)(=O)c3cccs3)c3nc4ccccc4nc32)cc1,6.43*,1,5.6,141.5*,3.0
CC(C)(C)n1nnnc1SCC(=O)Nc1nn(-c2ccccc2)nc1C(N)=O,1,1.1,-13.6,122.3,-6.2
COC(=O)c1sc(NC(=O)/C=C/c2ccc(C)o2)nc1C,1.41,0.9,66.4,111.7,7.8
CCOC(=O)c1cc(C(C)=O)c(=O)[nH]c1C,1.13,1,222.2*,104.1,-2.6
O=C(COc1ccc(Br)cc1Cl)c1ccc[nH]1,3,0.9,57.8,136.8*,9.3
O=C(Cn1cc(C(F)(F)F)ccc1=O)N/N=C/c1ccc(Cl)cc1,1.28,1.1,19.4,97.4,-8.5
CCCc1ccc(OCc2ccc(C(=O)OC)o2)c(OC)c1,2.75,0.9,70.8,132.3*,5.0
CCCc1ccc(OCc2ccc(C(=O)O)o2)c(OC)c1,4.23*,0.9,82.5,127.0,6.1
Cc1ccc2nc(Nc3nc(CSc4nnc(C)s4)cc(=O)[nH]3)nc(C)c2c1,1.08,0.8,7.9,134.6*,17.4
SMILES,NF-kB neuron act,FLuc stim CS,APP 5'UTR act,STAT1 activator,FLuc inhib CS
Cn1nnc2cc(C(=O)Nc3cccnc3)ccc21,1.23,1,19.0,107.0,3.6
C=CCN=c1scc(-c2ccc3c(c2)NC(=O)CO3)n1/N=C(\C)c1ccccn1,0.75,1.1,-51.6,80.5,-6.9
Cc1ccc(/C=N/Nc2nc(Cl)c(Cl)cc2Cl)s1,2.61,0.9,71.3,147.0*,12.2
COc1ccc(OC)c(-c2csc(NC(=O)C3COc4ccccc4O3)n2)c1 (stereo not drawn),1.36,1,4.0,97.2,-4.7
O=C(Nc1cccnc1)c1sc2cccc(F)c2c1Cl,0.85,0.7,82.8,132.6*,26.1
CC(C)OC(=O)c1sc2nc(-c3ccccc3)ccc2c1N,0.79,0.3,168.3*,111.8,72.7*
O=C(NCc1cccnc1)C(=O)Nc1nc2ccccc2s1,1.48,0.7,7.3,138.9*,33.9
CCCOc1ccc(OCCSc2ncccn2)cc1,4.24*,0.9,124.2,135.2*,8.5
O=C(N/C(=C\c1cccc([N+](=O)[O-])c1)C(=O)N1CCOCC1)c1ccc([N+](=O)[O-])cc1,0.68,1,0.1,130.6*,-2.7
N/C(=N\OC(=O)c1cccc([N+](=O)[O-])c1)c1ccccn1,2.31,0.3,77.2,132.9*,66.7*
Clc1c(CSc2nc3ccccc3o2)nc2sccn12,8.11*,0.9,136.2*,126.9,6.8
Cc1cccc(OCC(=O)O/N=C(\N)c2ccccn2)c1C,2.17,0.7,71.9,138.4*,26.6
COc1ccc2c3c(cccc13)C(=O)N(O)C2=O,7.09*,1,-9.7,97.5,-0.4
C=CCNC(=O)c1ccc2c(=O)n(CCCN3CCCC3=O)c(=S)[nH]c2c1,1.12,1,-9.7,102.6,-3.3
Cc1ccccc1C(=O)c1cccn1CC(=O)NCCN1CCN(c2cccc(C)c2C)CC1,0.59,1,-15.5,99.2,-1.1
CCNc1ccc(C2(O)C(=O)c3ccccc3C2=O)cc1,1.33,1,-3.3,86.6,0.1
O=C(Cn1nnc(-c2ccccc2F)n1)NCc1ccco1,0.86,1,19.7,101.5,-4.7
O=C(N/N=C/C=C/c1ccco1)c1cccnc1,1.02,1.1,8.4,101.3,-6.3
Cn1nnc2cc(C(=O)Nc3ccc(Cl)cc3)ccc21,1.48,1,41.5,132.2*,0.2
C/C(=N\NC(=O)c1ccc(N/N=C(\C)c2ccncc2)cc1)c1ccncc1,1.08,0.9,-7.4,107.5,10.5
O=C(Nc1ccccc1)C1Cc2ccccc2CN1C(=O)c1ccco1 (stereo not drawn),0.97,1.1,116.9,130.1*,-6.9
O=C(CNCC1(N2CCOCC2)CCCCC1)Nc1ccc(Cl)cc1,1,1.1,18.4,94.2,-7.8
C=CCN=c1scc(-c2ccc(F)cc2)n1/N=C/c1ccccn1,3.33*,1,46.5,119.6,-1.1
O=C(CSc1ccccn1)Nc1ccc2c(c1)C(=O)c1ccccc1C2=O,1.06,0.9,82.8,120.1,12.1
Cc1cccc(NC(=S)N(CCN(C)C)Cc2cccs2)c1,1.02,1,1.4,100.7,-2.8
NS(=O)(=O)c1cc(C(=O)OCC(=O)c2ccc3c(c2)OCCO3)ccc1Cl,9.84*,0.1,18.1,119.9,91.8*
C=CCN=C1NN=C(c2ccc3c(c2)OCCO3)CS1,1.2,0.1,58.2,40.2,93.8*
O=C(O)c1ccc(N2CC3CC(C2)c2cccc(=O)n2C3)c(NC(=S)Nc2ccc(Br)cc2)c1 (stereo not drawn),3.85*,1,12.1,94.9,-2.9
C/C(=N\NC(=O)c1ccccn1)c1ccc(C(=O)O)s1,1.12,1,64.2,132.9*,3.7
Cc1nn(Cc2ccc(F)cc2)c(C)c1NC(=O)CCCn1nc([N+](=O)[O-])cc1C,1.11,1.1,-21.5,94.2,-7.3
